Screens (PubChem BioAssay)
ABCG2 inh – blocks JC-1 efflux by human ABCG2 transporter | Q9UNQ0 | IgMXP3 cells, flow cytometry | inhibition, % at 6.6 µM | 0.1% of 190,000 active | AID 1325;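 active = inhibition above 80%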;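 also: 0% = DMSO and 100% = nicardipine control wells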
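Read-out basis: Efflux inhibition in percent versus controls | Test system: ABCG2 IgMXP3 and barcoded ABCB1 CCRF-Adr cell mix | Quantity: 3 million cells/mL in well | Schedule: 10 min at 25 °C | Control set: Nicardipine as high control, DMSO as low control | Reagent: JC-1 as fluorescent efflux pump substrate | Signal: Flow cytometry of retained JC-1 fluorescence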
ABCB1 block – inhibitors of human ABCB1 transporter, ABCG2 counter-screen; 0.067% of 190,000 active; inhibition, % at 6.6 µM; AID 1326; CCRF-Adr cells, JC-1 efflux, flow cytometry; in the data active = inhibition above about 40%;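 also: 0% = vehicle and 100% = reference inhibitor; higher value means more JC-1 retained so stronger ABCB1 efflux block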
Target sequence (P08183 whole entry, looked up): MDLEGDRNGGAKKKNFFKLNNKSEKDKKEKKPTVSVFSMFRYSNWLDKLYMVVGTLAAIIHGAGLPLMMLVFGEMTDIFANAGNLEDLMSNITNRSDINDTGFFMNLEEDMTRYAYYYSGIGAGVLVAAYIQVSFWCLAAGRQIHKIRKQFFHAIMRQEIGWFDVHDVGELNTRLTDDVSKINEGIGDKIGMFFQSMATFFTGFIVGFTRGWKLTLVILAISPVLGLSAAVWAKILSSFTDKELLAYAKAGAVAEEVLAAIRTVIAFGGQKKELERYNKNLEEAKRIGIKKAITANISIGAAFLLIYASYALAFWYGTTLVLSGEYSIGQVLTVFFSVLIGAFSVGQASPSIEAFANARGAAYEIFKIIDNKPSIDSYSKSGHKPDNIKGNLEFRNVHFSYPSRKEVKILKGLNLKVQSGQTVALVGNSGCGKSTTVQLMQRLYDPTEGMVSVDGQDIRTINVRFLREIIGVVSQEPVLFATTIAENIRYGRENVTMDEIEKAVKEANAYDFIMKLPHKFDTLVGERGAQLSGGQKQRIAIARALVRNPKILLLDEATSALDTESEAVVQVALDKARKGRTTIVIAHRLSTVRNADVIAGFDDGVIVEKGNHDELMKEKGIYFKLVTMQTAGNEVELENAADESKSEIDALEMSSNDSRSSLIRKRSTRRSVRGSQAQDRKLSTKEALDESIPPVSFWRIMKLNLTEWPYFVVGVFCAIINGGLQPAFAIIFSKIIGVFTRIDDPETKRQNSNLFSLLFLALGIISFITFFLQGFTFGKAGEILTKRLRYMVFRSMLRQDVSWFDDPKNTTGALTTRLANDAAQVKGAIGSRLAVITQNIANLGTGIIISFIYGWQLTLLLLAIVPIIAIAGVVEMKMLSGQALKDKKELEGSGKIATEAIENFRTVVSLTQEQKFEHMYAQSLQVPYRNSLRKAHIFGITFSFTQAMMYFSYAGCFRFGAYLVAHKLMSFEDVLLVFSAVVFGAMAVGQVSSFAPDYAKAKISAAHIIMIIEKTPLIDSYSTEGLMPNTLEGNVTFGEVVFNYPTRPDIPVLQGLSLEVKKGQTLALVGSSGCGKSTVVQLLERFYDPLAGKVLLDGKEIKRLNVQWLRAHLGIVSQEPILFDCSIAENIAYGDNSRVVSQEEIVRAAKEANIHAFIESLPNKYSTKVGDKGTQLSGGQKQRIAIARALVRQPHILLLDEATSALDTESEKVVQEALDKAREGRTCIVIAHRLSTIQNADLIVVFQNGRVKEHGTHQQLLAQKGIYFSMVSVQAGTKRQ
Avidin bead fluor – avidin bead compound fluorescence profile | Avidin beads, compound fluorescence 488/530 nm, flow cytometry; active compounds read high | fluorescence (KMESF) at 10 µM | 0.38% of 220,000 active | AID 1775; in the data active = fluorescence above about 47
GSH fluor – GSH bead compound fluorescence profile | GSH beads flow cytometry, compound fluorescence 488/530 nm; active compounds read high | fluorescence (KMESF) at 10 µM | 0.25% of 190,000 active | AID 1776; in the data active = fluorescence above about 89;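 also: glutathione beads carrying GST-tagged Bcl family fusion proteins plus one bare bead set; values are compound well signal with DMSO vehicle wells as background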
Lmaj promast – inhibitors of Leishmania major promastigote growth; 9% of 200,000 active; inhibition, % at 10 µM; Leishmania major promastigotes, resazurin fluorescence viability;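 also: promastigotes grown with compound for 44 hours at 28 °C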
PKD1 inh – PKD1 (human) kinase inhibition; Q15139; PKD1 kinase fluorescence polarization assay; inhibition, % (test concentration not listed); 0.056% of 200,000 active
* = called active by the depositor; · = no result given. Shown is part of a subset that was picked to be rich in hits. Rule as the data show it, unless noted: active = inhibition above about 50%; inactive = the rest.

SMILES | ABCG2 inh | ABCB1 block | Avidin bead fluor | GSH fluor | Lmaj promast | PKD1 inh
CCCN1C2CCCC1CC(NC(=O)c1ccccc1)C2 (configuration not stated) | 0 | 0 | 9 | 51 | 6 | -8
COC(=O)c1ccc(C(NC(=O)c2cccnc2)NC(=O)c2cccnc2)cc1 | 6 | 1 | 9 | 16 | -3 | -6
CC1=C(C(=O)Nc2ccccc2)C(c2cccc([N+](=O)[O-])c2)Nc2nc3ccccc3n21 (configuration not stated) | 0 | 0 | 13 | 23 | 98* | -7
Cc1ccc2c(c1)c(C)c(C)n2CC(O)CN1CCCCC1C (configuration not stated) | 4 | 1 | 26 | 15 | 26 | -9
CCCc1cc(-n2ccnc2)n2c(nc3ccccc32)c1C#N | 9 | 2 | 84* | 150* | 4 | -2
COC(=O)c1ccc([C@@H]2C[C@H]3CN(Cc4cccnc4)C(=O)[C@]34CCCN24)cc1 | 0 | 0 | 9 | 11 | -6 | -2
CCCCCCC(=O)N/N=C1\CCCc2ccccc21 | 1 | 0 | 2 | 8 | 0 | -4
CC(=O)N1CCN(c2ccc(C(N)=O)cc2[N+](=O)[O-])CC1 | 0 | 0 | 23 | 12 | -8 | -5
CCOC(=O)c1c(NC(=O)C2=C(C)NC(=S)NC2c2ccc(F)cc2F)sc(C)c1C (configuration not stated) | 2 | 1 | 6 | 19 | 27 | 7
S=C1NCCNC(=S)NCCOCCOCCN1 | 0 | 0 | 6 | 18 | -8 | -9
COc1ccc(-n2c(-c3ccc(Br)cc3)c[n+]3c2CCC3)cc1 | -1 | 3 | 10 | 11 | 100* | 0
O=C(NNc1nc(-c2ccc(Cl)cc2)cs1)c1ccco1 | -6 | -1 | 17 | 10 | 58* | 11
CCN(CC)CCOC(=O)c1c(C)oc2ccc(OC)cc12 | 12 | 1 | 7 | 26 | 100* | 1
Cc1cccc(NC(=O)CSc2nnc(NC(=O)CN3CCCCC3)s2)c1 | 0 | 0 | 3 | 9 | -6 | -5
COc1cccc(C(c2nnnn2Cc2ccccc2)N2CCN(C3CCCC3)CC2)c1OC (configuration not stated) | 4 | 1 | 5 | 11 | 98* | -12
COc1ccc(-c2cn3c(C)c(C(=O)Nc4cccc(NC(C)=O)c4)sc3n2)cc1 | 1 | 0 | 14 | 14 | 12 | -2
CCc1cccc(C)c1NC(=S)NCc1ccc2[nH]c(C)cc2c1 | 8 | 1 | 7 | 16 | 93* | -10
Cc1ccc(NC2Sc3ccccc3NC2=O)cc1Cl (configuration not stated) | · | · | 6 | · | · | ·
CC(CNC(=O)C(=O)NC(C)CCc1ccccc1)Cc1ccccc1 (configuration not stated) | 2 | 1 | 10 | 9 | -1 | -10
CN1C(C(=O)NCc2ccc(OC(F)(F)F)cc2)CC2Cn3c(nc4cc5ccccc5cc43)C21 (configuration not stated) | · | · | 7 | · | · | ·
Cc1ccc(OCC(=O)NNC(=O)c2cccnc2)cc1C | 1 | 0 | 6 | 12 | -7 | 8
CC(C)C1OC(c2cccc(NC(=O)c3cccs3)c2)OCC1(C)C (configuration not stated) | 4 | 1 | 24 | 12 | 12 | -7
Cc1cc(O)ccc1N=Cc1c(C(F)(F)F)[nH][nH]c1=O | 9 | 0 | 9 | 14 | 52* | 6
Cc1cc(NC(=O)CN(C)C)c([N+](=O)[O-])cc1C | 3 | 0 | 10 | 17 | -8 | 3
O=C1N(c2cccc3ccccc23)C(c2ccccc2)N2CCCN12 (configuration not stated) | 20 | · | 3 | 12 | 2 | -6
SMILES | ABCG2 inh | ABCB1 block | Avidin bead fluor | GSH fluor | Lmaj promast | PKD1 inh
Cc1[nH]c2ccccc2c1C(=O)COC(=O)c1ccc([N+](=O)[O-])s1 | 11 | 1 | 22 | 11 | 100* | -1
O=C1/C(=C/c2cccc([N+](=O)[O-])c2)CSc2ccc(Cl)cc21 | · | · | 5 | · | · | ·
CC(=O)Nc1ccccc1O | 2 | 0 | 8 | 18 | 14 | -8
O=C(NC1CC2CCCC(C1)N2Cc1ccccc1)C1CCCCC1 (configuration not stated) | 1 | 0 | 11 | 11 | 84* | 7
O=C(Nc1cccc(NC(=O)c2cccs2)c1)c1ccco1 | 0 | 0 | 40 | 17 | 72* | -6
Cc1cc(=O)oc2c(C(=O)/C=C\c3cccs3)c(O)ccc12 | 24 | 1 | 12 | 11 | 34 | 9
Cc1cccc(NC(=S)NCC23C=CC(O2)C2C(=O)N(c4ccc(Cl)cc4)C(=O)C23)c1 (configuration not stated) | 2 | 1 | 13 | 5 | 53* | 3
COc1ccc(-c2cc(C(=O)NNC(=S)NC(=O)c3c(-c4ccccc4)noc3C)[nH]n2)cc1 | -4 | 0 | 11 | 14 | 63* | -2
Cc1ccc(S(=O)(=O)Oc2cccc(/C=N/n3cnnc3)c2)cc1 | 13 | 26 | 16 | 7 | 67* | -4
COc1ccccc1N1CCN(C(=O)c2coc(=O)c(Br)c2)CC1 | · | · | 9 | · | · | ·
Cc1ccc(C)c(CN2C(=O)C3(OCCCO3)c3ccccc32)c1 | 3 | 1 | 33 | 13 | 58* | -1
COC(=O)Cn1c(=NC(=O)c2ccc([N+](=O)[O-])s2)sc2cc(Br)ccc21 | -2 | 0 | 7 | 10 | 100* | -1
C/C(N)=C(/C#N)C(=O)COC(=O)c1cc(S(=O)(=O)N2CCCCC2)ccc1C | 3 | 0 | 35 | 10 | 71* | -7
Cc1ccc(-n2c(C)cc(/C([O-])=C(/C(=S)Nc3ccc(F)c(Cl)c3)[n+]3ccccc3)c2C)cc1 | 3 | 1 | 15 | 12 | 91* | -4
CCc1cc2cc(OC)ccc2nc1SCC(=O)NNC(=O)c1ccco1 | 3 | 0 | 11 | 11 | -5 | -1
CC(=O)C1=C(C)Nc2ncnn2C1c1ccccc1OCc1ccccc1 (configuration not stated) | 0 | 1 | 10 | 34 | 61* | -2
COC(C(=O)NNC(=O)CCc1ccccc1)c1ccccc1 (configuration not stated) | -1 | 0 | 23 | 12 | -4 | 2
CCN(CC)S(=O)(=O)c1ccc(C(=O)Nc2ccc3c(c2)OCO3)cc1 | 14 | 0 | 11 | 13 | 17 | -6
Cc1ccc(Oc2c(CO)c(-c3ccccc3)nn2C)cc1 | 10 | 2 | 11 | 25 | 3 | 1
N#Cc1ccccc1OCCOCCNC1CCCC1 | 0 | 0 | 4 | 10 | 82* | 1
CCOC(=O)c1ccc(NC(=O)N2CCN(CCc3ccccc3)CC2)cc1 | 5 | 2 | 15 | 37 | 64* | -10
CCOc1ccc(CN2CCN(Cc3[nH]c4ccccc4c3C)CC2CCO)cc1 (configuration not stated) | 1 | 0 | 11 | 14 | 77* | -1
